Measurements published in ChEMBL document CHEMBL4732262, “Identification of two novel thiophene analogues as inducers of autophagy mediated cell death in breast cancer cells” (Bioorg Med Chem, 2021).
Calls of active or inactive are those of the source. The calls are words filed in the database; no cut-off is given here.

Key:
[1] = tested on: MCF7; assay: Induction of apoptosis in human MCF7 cells assessed as late apoptotic cells at 2.5 uM after 24 hrs by annexin V-FITC/Propidium iodide staining based flow cytometric analysis (reference value: 0.2%); type: functional
[2] = tested on: MCF7; assay: Induction of apoptosis in human MCF7 cells assessed as morphological changes at 2.5 uM after up to 24 hrs by phase contrast microscopic method; type: functional, cell-based; details: time hrs <=24
In short: (§1)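 ~5 × 10^4 cells in 6-well plates, either DMSO control or 2.5 µM. Morphology imaged at 0, 6, 12 and 24 h.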

[3] = tested on: MDA-MB-231; assay: Induction of apoptosis in human MDA-MB-231 cells assessed as morphological changes at 2.5 uM after up to 24 hrs by phase contrast microscopic method; type: functional, cell-based; details: time hrs <=24; in short: as §1
[4] = tested on: MCF7; assay: Induction of apoptosis in human MCF7 cells assessed as increase in cell death at 2.5 uM after 24 hrs by EtBr/AO staining based fluorescence microscopic method relative to tanshinone-2A; type: functional
In short: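 MCF7 cells (~5 × 10^4 per well, on coverslips) were left untreated (DMSO control) or treated at 2.5 µM for 24 h. Cells were PBS-washed, stained with 1:1 EtBr/AO (0.4 mg/ml each), washed and mounted, then viewed by fluorescence microscopy (480 nm excitation, 515-530 nm barrier filter). 200 cells per sample were scored apoptotic, necrotic or viable; percentages were taken relative to live cells.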

[5] = tested on: MDA-MB-231; assay: Induction of apoptosis in human MDA-MB-231 cells at 2.5 uM after 24 hrs by annexin V-FITC/Propidium iodide staining based flow cytometric analysis relative to tanshinone-1; type: functional
[6] = tested on: MDA-MB-231; assay: Induction of apoptosis in human MDA-MB-231 cells assessed as increase in cleaved PARP level at 2.5 uM after r24 hrs by Western blot analysis; type: functional, cell-based; details: time 24.0 hrs
In short: (§2)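 MCF7 or MDA-MB-231 cells given 2.5 µM or DMSO for 24 h, then lysed in RIPA buffer. Immunoblots probed overnight at 4 °C, followed by infrared-labelled secondary antibody for 1 h at 37 °C. Bands imaged and quantified densitometrically, with GAPDH as loading control. Representative of two independent experiments.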

[7] = tested on: MCF7; assay: Induction of apoptosis in human MCF7 cells assessed as change in Bcl-2 protein expression at 2.5 uM after 24 hrs by Western blot analysis; type: functional, cell-based; in short: as §2
[8] = tested on: MCF7; assay: Induction of autophagy in human MCF7 cells assessed as increase in p62 degradation at 2.5 uM after 24 hrs by Western blot analysis; type: functional, cell-based
In short: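 MCF7 cells (~5 × 10^6) left untreated (DMSO control) or exposed to 2.5 µM compound for 24 h. Lysed in RIPA buffer, probed overnight at 4 °C, then given infrared-tagged secondary antibodies for 1 h at 37 °C and imaged by infrared scanning. LC3-II/I ratio and p62 taken by densitometry with GAPDH as loading control. Two independent experiments.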

[9] = tested on: MCF7; assay: Induction of autophagy in human MCF7 cells assessed as increase in ATG16L2 mRNA expression at 2.5 uM after 24 hrs by RT-PCR analysis; type: functional, cell-based
In short: (§3)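 MCF7 cells given 2.5 µM or DMSO for 24 h. Total RNA extracted with TRIzol and reverse-transcribed, then SYBR Green qPCR across 34 autophagy-regulatory genes (95 °C 10 min; 40 cycles of 95 °C 15 s and 60 °C 1 min). Relative expression by 2^-ΔΔCt against housekeeping genes and DMSO control, shown as log2. Two independent experiments.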

[10] = tested on: MCF7; assay: Induction of autophagy in human MCF7 cells assessed as increase in GABARAP mRNA expression at 2.5 uM after 24 hrs by RT-PCR analysis; type: functional, cell-based; in short: as §3
[11] = tested on: MCF7; assay: Induction of autophagy in human MCF7 cells assessed as increase in GABARAPL1 mRNA expression at 2.5 uM after 24 hrs by RT-PCR analysis; type: functional, cell-based; in short: as §3
[12] = tested on: MCF7; assay: Induction of autophagy in human MCF7 cells assessed as increase in GABARAPL2 mRNA expression at 2.5 uM after 24 hrs by RT-PCR analysis; type: functional, cell-based; in short: as §3
[13] = tested on: MCF7; assay: Induction of autophagy in human MCF7 cells assessed as increase in PIK3CG mRNA expression at 2.5 uM after 24 hrs by RT-PCR analysis; type: functional, cell-based
In short: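 Total RNA was taken with TRIzol from MCF7 cells treated 24 h with 2.5 µM compound or DMSO, then reverse transcribed. SYBR Green qPCR ran 40 cycles of 95 °C 15 s / 60 °C 1 min. Relative expression was calculated by 2^-ΔΔCt against DMSO-treated cells, normalized to housekeeping genes (GAPDH, B2M and others). Samples run in duplicate, two independent experiments, values averaged.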

[14] = tested on: MCF7; assay: Induction of autophagy in human MCF7 cells assessed as increase in IRE1 mRNA expression at 2.5 uM after 24 hrs by PCR microarray analysis; type: functional, cell-based
In short: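 MCF7 cells given 2.5 µM or DMSO for 24 h. cDNA run on an Unfolded Protein Response RT2 Profiler PCR array. Changes computed by 2^-ΔΔCt (log2) against control, normalised to the mean of ACTB, B2M, GAPDH, HPRT1 and RPLPO.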

[15] = tested on: MCF7; assay: Induction of autophagy in human MCF7 cells assessed as increase in GADD34 protein expression at 2.5 uM after 24 hrs by Western blot analysis; type: functional, cell-based; in short: as §2
[16] = tested on: MCF7; assay: Induction of autophagy in human MCF7 cells assessed as increase in LC3-2 conversion level at 2.5 uM after 24 hrs in presence of chloroquine by Western blot analysis; type: functional, cell-based
In short: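 MCF7 cells given 2.5 µM alone or combined with 50 µM chloroquine for 24 h. Western blot for cleaved PARP, p62 and LC3, with GAPDH as loading control. LC3-II/I ratio by densitometry. At least two independent experiments.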

[17] = tested on: MCF7; assay: Induction of autophagy in human MCF7 cells expressing GFP-LC3 assessed as distinct puncta pattern at 2.5 uM after 24 hrs by live-cell confocal microscopic analysis; type: functional, cell-based
In short: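 MCF7 cells (~1 × 10^6) at 70% confluency on glass-bottom dishes were transiently transfected with GFP-LC3 (Lipofectamine 3000). 24 h later they received 2.5 µM compound or DMSO for another 24 h. Nuclei were stained with Hoechst 33342 and lysosomes with LysoTracker Red DND-99, then imaged by live-cell confocal microscopy. LC3 puncta were counted in at least 10 cells from 3 fields. Two independent experiments.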

[18] = tested on: MDA-MB-231; assay: Cytotoxicity against human MDA-MB-231 cells assessed as reduction in cell viability at 25 to 100 uM after 24 hrs in presence of chloroquine by MTT assay; type: functional, cell-based; details: dose 25-100 µM
In short: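 ~0.5 × 10^5 cells per well in six-well plates given 2.5 µM test agent together with chloroquine at 25, 50 or 100 µM, 24 h at 37 °C in humidified CO2. Viability read by MTT. Duplicate assays from two independent experiments, shown with SD.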

| SMILES | Activity [1] [%] | Activity [2] | Activity [3] | fold change (FC) [4] | fold change (FC) [5] | Activity [6] | Activity [7] | Activity [8] | Activity [9] | Activity [10] | Activity [11] | Activity [12] | Activity [13] | Activity [14] | Activity [15] | Activity [16] | Activity [17] | Activity [18] |
| --- | --- | --- | --- | --- | --- | --- | --- | --- | --- | --- | --- | --- | --- | --- | --- | --- | --- | --- |
| O=C1C(=O)c2sccc2-c2ccccc21 | 23.5 | Active | Active | 2 | >=2 | Active | inactive | Active | Active | Active | Active | Active | Active | Active | Active | inactive | Active | inactive |
| O=C1C(=O)c2ccsc2-c2ccccc21 | 19.1 | Active | Active | 2 | >=2 | Active | inactive | Active | Active | Active | Active | Active | Active | Active | Active | inactive | Active | inactive |
